{"source": "ChEMBL document CHEMBL4261600", "about": "(Eur J Med Chem, 2018)", "key": {"[1]": {"system": "Hepatocyte growth factor receptor (Homo sapiens), P08581 [M1250T]", "assay": "Binding affinity to human partial length MET M1250T mutant (D1010 to S1367 residues) expressed in bacterial expression system assessed as remaining unbound target protein level at 1000 nM by Kinomescan method relative to control", "method_in_brief": "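KINOMEscan competition-binding profiling across the panel of 468 kinases and mutants, with inhibitor tested at 1 μM. Binding is expressed as percent of control, with DMSO as the reference control.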"}, "[2]": {"target": "Serine/threonine-protein kinase PAK 4 (Homo sapiens) (UniProt O96013)", "assay": "Binding affinity to wild-type human partial length PAK4 (Q144 to R438 residues) expressed in bacterial expression system assessed as remaining unbound target protein level at 1000 nM by Kinomescan method relative to control", "method_in_brief": "(§1)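 KINOMEscan binding panel of 468 kinases/mutants. Inhibitor was tested at a single concentration of 1 μM. Binding is reported as percent of control, defined relative to a DMSO control.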"}, "[3]": {"target": "Phosphatidylinositol 3-kinase C2 domain-containing subunit gamma (Homo sapiens) (UniProt O75747)", "assay": "Binding affinity to wild-type human partial length PIK3C2G (M1 to I1446 residues) expressed in mammalian expression system assessed as remaining unbound target protein level at 1000 nM by Kinomescan method relative to control", "method_in_brief": "as §1"}, "[4]": {"target": "Dual specificity mitogen-activated protein kinase kinase 2 (Homo sapiens) (UniProt P36507)", "sequence (P36507 whole entry, the tested form may be a part)": "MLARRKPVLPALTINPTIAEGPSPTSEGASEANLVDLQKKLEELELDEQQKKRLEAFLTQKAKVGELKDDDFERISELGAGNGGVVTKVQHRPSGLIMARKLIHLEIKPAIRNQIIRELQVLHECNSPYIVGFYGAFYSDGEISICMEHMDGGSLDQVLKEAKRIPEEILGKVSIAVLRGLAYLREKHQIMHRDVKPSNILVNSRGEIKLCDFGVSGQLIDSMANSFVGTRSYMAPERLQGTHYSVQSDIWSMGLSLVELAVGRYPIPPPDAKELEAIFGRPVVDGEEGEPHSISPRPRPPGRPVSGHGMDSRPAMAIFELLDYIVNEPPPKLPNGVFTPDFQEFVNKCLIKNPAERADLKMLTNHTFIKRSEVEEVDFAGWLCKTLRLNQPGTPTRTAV", "assay": "Binding affinity to wild-type human full length MEK2 (M1 to V400 residues) expressed in mammalian expression system assessed as remaining unbound target protein level at 1000 nM by Kinomescan method relative to control", "method_in_brief": "(§2)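 KINOMEscan competition binding profile across a panel of 468 kinases and mutants, with the inhibitor tested at a single concentration of 1 μM. Binding is reported as percent of control, meaning signal relative to a DMSO control.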"}, "[5]": {"target": "Serine/threonine-protein kinase DCLK1 (Homo sapiens) (UniProt O15075)", "sequence (O15075 whole entry, the tested form may be a part)": "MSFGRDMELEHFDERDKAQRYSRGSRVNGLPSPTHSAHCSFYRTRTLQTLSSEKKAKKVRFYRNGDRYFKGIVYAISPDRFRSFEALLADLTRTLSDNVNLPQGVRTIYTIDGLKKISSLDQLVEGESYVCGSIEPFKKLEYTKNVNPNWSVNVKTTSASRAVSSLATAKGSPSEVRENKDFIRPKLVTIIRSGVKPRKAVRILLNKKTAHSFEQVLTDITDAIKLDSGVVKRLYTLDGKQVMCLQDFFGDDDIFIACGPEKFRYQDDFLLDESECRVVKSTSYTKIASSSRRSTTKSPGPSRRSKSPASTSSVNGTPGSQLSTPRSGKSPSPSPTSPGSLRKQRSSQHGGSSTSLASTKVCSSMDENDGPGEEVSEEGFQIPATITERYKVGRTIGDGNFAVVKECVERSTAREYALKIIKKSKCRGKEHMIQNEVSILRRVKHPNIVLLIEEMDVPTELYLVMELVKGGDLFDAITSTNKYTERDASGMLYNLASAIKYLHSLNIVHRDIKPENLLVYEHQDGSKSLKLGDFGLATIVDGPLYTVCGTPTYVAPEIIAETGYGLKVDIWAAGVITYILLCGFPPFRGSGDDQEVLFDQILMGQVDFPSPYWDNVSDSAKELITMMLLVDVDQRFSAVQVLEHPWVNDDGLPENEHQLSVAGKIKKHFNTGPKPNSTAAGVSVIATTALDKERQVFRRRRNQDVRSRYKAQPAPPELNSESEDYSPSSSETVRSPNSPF", "assay": "Binding affinity to wild-type human partial length DCAMKL1 (L270 to A662 residues) expressed in mammalian expression system assessed as remaining unbound target protein level at 1000 nM by Kinomescan method relative to control"}, "[6]": {"target": "Interferon-induced, double-stranded RNA-activated protein kinase (Homo sapiens) (UniProt P19525)", "assay": "Binding affinity to wild-type human partial length PRKR (F247 to C551 residues) expressed in bacterial expression system assessed as remaining unbound target protein level at 1000 nM by Kinomescan method relative to control"}, "[7]": {"target": "Serine/threonine-protein kinase Nek11 (Homo sapiens) (UniProt Q8NG66)", "sequence (Q8NG66 whole entry, the tested form may be a part)": "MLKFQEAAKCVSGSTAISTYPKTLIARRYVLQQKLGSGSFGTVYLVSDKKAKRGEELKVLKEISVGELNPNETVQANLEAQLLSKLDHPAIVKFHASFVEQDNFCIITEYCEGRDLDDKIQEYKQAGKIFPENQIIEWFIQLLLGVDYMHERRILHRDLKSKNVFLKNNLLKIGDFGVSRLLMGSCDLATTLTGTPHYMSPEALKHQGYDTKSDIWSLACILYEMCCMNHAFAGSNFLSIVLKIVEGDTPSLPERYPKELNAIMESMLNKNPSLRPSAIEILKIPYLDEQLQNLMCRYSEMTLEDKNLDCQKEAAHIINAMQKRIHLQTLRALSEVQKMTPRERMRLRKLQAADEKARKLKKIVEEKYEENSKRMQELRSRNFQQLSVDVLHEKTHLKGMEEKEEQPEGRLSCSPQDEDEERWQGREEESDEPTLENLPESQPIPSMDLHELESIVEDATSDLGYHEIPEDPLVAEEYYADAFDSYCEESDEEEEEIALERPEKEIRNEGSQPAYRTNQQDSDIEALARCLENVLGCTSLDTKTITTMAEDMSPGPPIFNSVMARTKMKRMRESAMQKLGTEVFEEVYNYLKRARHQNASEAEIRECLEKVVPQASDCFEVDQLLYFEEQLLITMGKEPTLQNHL", "assay": "Binding affinity to wild-type human partial length NEK11 (M1 to E313 residues) expressed in mammalian expression system assessed as remaining unbound target protein level at 1000 nM by Kinomescan method relative to control"}, "[8]": {"target": "Serine/threonine-protein kinase MRCK alpha (Homo sapiens) (UniProt Q5VT25)", "assay": "Binding affinity to wild-type human partial length MRCKA (L57 to V418 residues) expressed in bacterial expression system assessed as remaining unbound target protein level at 1000 nM by Kinomescan method relative to control"}, "[9]": {"target": "Fibroblast growth factor receptor 2 (Homo sapiens) (UniProt P21802)", "assay": "Binding affinity to wild-type human partial length FGFR2 (D457 to E769 residues) expressed in bacterial expression system assessed as remaining unbound target protein level at 1000 nM by Kinomescan method relative to control", "method_in_brief": "as §1"}, "[10]": {"target": "Cyclin-dependent kinase 8 (Homo sapiens) (UniProt P49336)", "assay": "Binding affinity to wild-type human partial length CDK8 (M1 to T360 residues) expressed in bacterial expression system assessed as remaining unbound target protein level at 1000 nM by Kinomescan method relative to control"}, "[11]": {"assay": "Apparent volume of distribution in beagle dog at 2 mg/kg, iv by LC-MS/MS analysis", "type": "ADME, organism-based, Canis lupus familiaris", "conditions": "in vivo, read-out: Vz", "method_in_brief": "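Non-compartmental PK. Male SD rats 190-210 g, mice and beagle dogs acclimatized one week, fasted 12 h with water, split into iv and po groups (mice 48, rats 6, dogs 6). iv 3/3/2 mg/kg (mice/rats/dogs); po 10/20/10 mg/kg; vehicle DMSO in 5% glucose water. Blood at 2 or 5 to 720 min; plasma protein-precipitated with methanol, caffeine internal standard, LC-MS/MS.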"}, "[12]": {"target": "Receptor-type tyrosine-protein kinase FLT3 (Homo sapiens) (UniProt P36888)", "sequence (P36888 whole entry, the tested form may be a part)": "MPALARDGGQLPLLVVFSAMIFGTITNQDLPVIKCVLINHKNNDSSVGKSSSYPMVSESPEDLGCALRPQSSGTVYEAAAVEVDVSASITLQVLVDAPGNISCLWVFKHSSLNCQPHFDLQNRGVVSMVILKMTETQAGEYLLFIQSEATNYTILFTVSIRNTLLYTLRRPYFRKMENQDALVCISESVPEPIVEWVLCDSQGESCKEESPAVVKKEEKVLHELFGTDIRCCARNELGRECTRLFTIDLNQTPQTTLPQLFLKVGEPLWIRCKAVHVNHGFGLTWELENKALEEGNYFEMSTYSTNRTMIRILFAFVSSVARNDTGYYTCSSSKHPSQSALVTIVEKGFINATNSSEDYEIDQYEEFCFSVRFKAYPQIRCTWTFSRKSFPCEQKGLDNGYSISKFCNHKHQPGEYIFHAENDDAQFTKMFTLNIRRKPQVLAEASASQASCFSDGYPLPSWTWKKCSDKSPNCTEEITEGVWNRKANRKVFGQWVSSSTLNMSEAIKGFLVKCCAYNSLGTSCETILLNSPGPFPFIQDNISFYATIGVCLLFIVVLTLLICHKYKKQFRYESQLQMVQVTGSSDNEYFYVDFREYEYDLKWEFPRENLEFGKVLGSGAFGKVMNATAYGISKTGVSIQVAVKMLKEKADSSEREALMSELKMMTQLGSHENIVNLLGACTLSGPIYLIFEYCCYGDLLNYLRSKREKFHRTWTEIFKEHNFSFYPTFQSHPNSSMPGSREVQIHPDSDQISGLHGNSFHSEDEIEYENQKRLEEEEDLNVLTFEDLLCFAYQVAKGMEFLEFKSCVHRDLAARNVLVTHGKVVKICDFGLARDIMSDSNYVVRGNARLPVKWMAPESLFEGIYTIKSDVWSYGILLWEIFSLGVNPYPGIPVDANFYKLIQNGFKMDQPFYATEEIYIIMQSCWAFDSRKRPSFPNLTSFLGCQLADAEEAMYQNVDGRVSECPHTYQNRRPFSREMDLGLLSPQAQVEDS", "assay": "Binding affinity to wild-type human partial length FLT3 (V592 to Y969 residues) expressed in bacterial expression system assessed as remaining unbound target protein level at 1000 nM by Kinomescan method relative to control"}, "[13]": {"target": "Serine/threonine-protein kinase Nek3 (Homo sapiens) (UniProt P51956)", "sequence (P51956 whole entry, the tested form may be a part)": "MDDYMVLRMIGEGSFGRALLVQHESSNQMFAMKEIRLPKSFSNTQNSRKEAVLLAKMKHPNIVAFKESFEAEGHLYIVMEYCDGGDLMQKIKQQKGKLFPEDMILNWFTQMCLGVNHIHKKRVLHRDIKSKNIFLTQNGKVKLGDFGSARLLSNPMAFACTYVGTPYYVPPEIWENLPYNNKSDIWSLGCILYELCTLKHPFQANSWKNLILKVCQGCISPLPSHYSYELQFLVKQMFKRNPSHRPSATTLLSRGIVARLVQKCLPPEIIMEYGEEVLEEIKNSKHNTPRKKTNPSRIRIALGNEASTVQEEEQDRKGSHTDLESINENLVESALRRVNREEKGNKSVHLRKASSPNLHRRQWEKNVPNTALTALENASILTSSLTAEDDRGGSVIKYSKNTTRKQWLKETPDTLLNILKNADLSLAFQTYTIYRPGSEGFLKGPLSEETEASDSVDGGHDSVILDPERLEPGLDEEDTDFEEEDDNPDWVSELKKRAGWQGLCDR", "assay": "Binding affinity to wild-type human full length NEK3 (M1 to R506 residues) expressed in mammalian expression system assessed as remaining unbound target protein level at 1000 nM by Kinomescan method relative to control", "method_in_brief": "(§3)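 Single-point competition binding screen across a panel of 468 kinases and mutants, with the inhibitor at 1 μM. Binding is read out as percent of a DMSO control, and targets below 1 percent control were classed as strong binders.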"}, "[14]": {"target": "Mitogen-activated protein kinase 9 (Homo sapiens) (UniProt P45984)", "sequence (P45984 whole entry, looked up, the tested form may be a part)": "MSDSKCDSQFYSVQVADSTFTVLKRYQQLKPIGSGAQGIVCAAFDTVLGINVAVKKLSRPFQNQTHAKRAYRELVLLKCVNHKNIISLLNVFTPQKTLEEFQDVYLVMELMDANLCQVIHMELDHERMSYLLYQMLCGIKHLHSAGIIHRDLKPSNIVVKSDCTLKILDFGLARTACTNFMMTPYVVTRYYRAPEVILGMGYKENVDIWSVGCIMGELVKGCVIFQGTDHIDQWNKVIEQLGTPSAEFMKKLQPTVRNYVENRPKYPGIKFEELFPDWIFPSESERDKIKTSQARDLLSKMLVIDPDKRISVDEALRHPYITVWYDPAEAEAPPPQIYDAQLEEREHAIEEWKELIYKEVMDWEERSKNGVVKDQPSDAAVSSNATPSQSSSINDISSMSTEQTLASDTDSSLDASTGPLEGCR", "assay": "Binding affinity to wild-type human full length JNK2 (M1 to Q382 residues) expressed in mammalian expression system assessed as remaining unbound target protein level at 1000 nM by Kinomescan method relative to control", "method_in_brief": "as §2"}, "SK-N-BE(2)-M17": {"system": "SK-N-BE(2)-M17", "assay": "Antiproliferative activity against human BE(2)-M17 cells after 72 hrs by Celltiter-Glo assay", "type": "functional", "conditions": "SK-N-BE(2)-M17, 72 h", "method_in_brief": "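Cells seeded at 3000/well in 96-well plates, exposed to serially diluted compound for 72 h at 37 °C, 5% CO2. Viability read by CellTiter-Glo luminescence and normalized to DMSO control. GI50 derived from curve fit, mean of three independent measurements. Culture media: DMEM/10% FBS for adherent lines; IMDM for MV4-11 and MEC-1/2; RPMI 1640 for suspension lines and CHL.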"}, "CDK9/cyclin T1": {"target": "CDK9/cyclin T1 (Homo sapiens, UniProt P50750)", "assay": "Inhibition of recombinant full length His-tagged human CDK9/CyclinT1 expressed in baculovirus expression system"}, "[15]": {"target": "Atypical kinase COQ8A, mitochondrial (Homo sapiens) (UniProt Q8NI60)", "assay": "Binding affinity to wild-type human […] length ADCK3 (M280 to Q647 residues) expressed in bacterial expression system assessed as remaining unbound target protein level at 1000 nM by Kinomescan method relative to control", "method_in_brief": "as §3"}, "[16]": {"target": "Eukaryotic translation initiation factor 2-alpha kinase 1 (Homo sapiens) (UniProt Q9BQI3)", "sequence (Q9BQI3 whole entry, the tested form may be a part)": "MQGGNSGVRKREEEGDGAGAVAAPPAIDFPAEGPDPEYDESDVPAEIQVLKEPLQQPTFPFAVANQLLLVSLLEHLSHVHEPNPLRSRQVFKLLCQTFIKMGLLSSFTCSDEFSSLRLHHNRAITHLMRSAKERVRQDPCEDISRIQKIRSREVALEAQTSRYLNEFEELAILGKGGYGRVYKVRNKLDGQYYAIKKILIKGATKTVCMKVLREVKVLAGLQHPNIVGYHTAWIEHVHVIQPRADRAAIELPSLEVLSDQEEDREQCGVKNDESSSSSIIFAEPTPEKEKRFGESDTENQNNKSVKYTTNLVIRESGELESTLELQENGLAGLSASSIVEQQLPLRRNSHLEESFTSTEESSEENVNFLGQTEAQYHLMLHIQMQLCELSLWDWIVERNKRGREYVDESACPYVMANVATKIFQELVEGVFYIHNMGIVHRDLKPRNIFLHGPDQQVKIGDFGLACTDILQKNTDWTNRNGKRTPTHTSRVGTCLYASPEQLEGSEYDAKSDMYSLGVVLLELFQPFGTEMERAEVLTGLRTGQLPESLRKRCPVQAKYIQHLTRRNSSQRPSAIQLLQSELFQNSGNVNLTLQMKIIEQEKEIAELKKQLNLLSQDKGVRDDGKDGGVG", "assay": "Binding affinity to wild-type human partial length EIF2AK1 (Q147 to E603 residues) expressed in mammalian expression system assessed as remaining unbound target protein level at 1000 nM by Kinomescan method relative to control"}, "[17]": {"target": "Cyclin-dependent kinase 3 (Homo sapiens) (UniProt Q00526)", "sequence (Q00526 whole entry, looked up, the tested form may be a part)": "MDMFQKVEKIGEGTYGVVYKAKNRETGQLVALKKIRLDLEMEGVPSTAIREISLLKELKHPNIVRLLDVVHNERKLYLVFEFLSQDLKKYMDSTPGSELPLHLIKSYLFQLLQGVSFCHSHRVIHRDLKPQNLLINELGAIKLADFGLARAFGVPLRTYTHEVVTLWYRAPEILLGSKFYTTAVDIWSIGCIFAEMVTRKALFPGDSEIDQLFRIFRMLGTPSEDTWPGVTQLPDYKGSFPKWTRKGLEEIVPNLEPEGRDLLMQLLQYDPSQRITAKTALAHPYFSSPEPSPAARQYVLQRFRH", "assay": "Binding affinity to wild-type human full length CDK3 (M1 to H305 residues) expressed in bacterial expression system assessed as remaining unbound target protein level at 1000 nM by Kinomescan method relative to control", "method_in_brief": "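KINOMEscan competitive binding profile at 1 μM inhibitor. Remaining target binding reported as percent of DMSO control.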"}}, "data": [{"smiles": "COCCN[C@H]1CC[C@H](Nc2cc(-c3csc(NCC4(C#N)CCOCC4)n3)c(Cl)cn2)CC1", "values": [{"measurement": "Activity", "setting": "[1]", "result": 100, "unit": "%"}, {"measurement": "Activity", "setting": "[2]", "result": 91, "unit": "%"}, {"measurement": "Activity", "setting": "[3]", "result": 80, "unit": "%"}, {"measurement": "Activity", "setting": "[4]", "result": 95, "unit": "%"}, {"measurement": "Activity", "setting": "[5]", "result": 100, "unit": "%"}, {"measurement": "Activity", "setting": "[6]", "result": 98, "unit": "%"}, {"measurement": "Activity", "setting": "[7]", "result": 97, "unit": "%"}, {"measurement": "Activity", "setting": "[8]", "result": 83, "unit": "%"}, {"measurement": "Activity", "setting": "[9]", "result": 93, "unit": "%"}, {"measurement": "Activity", "setting": "[10]", "result": 100, "unit": "%"}, {"measurement": "Vd", "setting": "[11]", "result": 12.8, "unit": "L/kg"}, {"measurement": "Activity", "setting": "[12]", "result": 89, "unit": "%"}, {"measurement": "Activity", "setting": "[13]", "result": 100, "unit": "%"}, {"measurement": "Activity", "setting": "[14]", "result": 8.2, "unit": "%"}, {"measurement": "GI50", "setting": "SK-N-BE(2)-M17", "result": 34, "unit": "nM"}, {"measurement": "IC50", "setting": "CDK9/cyclin T1", "result": 1, "unit": "nM"}, {"measurement": "Activity", "setting": "[15]", "result": 88, "unit": "%"}, {"measurement": "Activity", "setting": "[16]", "result": 97, "unit": "%"}, {"measurement": "Activity", "setting": "[17]", "result": 81, "unit": "%"}]}]}
